# Laboratory results from ChEMBL document CHEMBL3808334, “Synthesis and in vitro evaluation of novel triazine analogues as anticancer agents and their interaction studies with bovine serum albumin” (Eur J Med Chem, 2016).
# Key:
# Format in all cases: functional
# [1] = Growth inhibition of human OVCAR4 cells assessed as cell growth at 10 uM incubated for 48 hrs by sulforhodamine B assay; conditions: OVCAR-4, 48 h, read-out: Activity
# [2] = Growth inhibition of human RPMI8226 cells assessed as cell growth at 10^-5 M incubated for 48 hrs by sulforhodamine B assay; conditions: RPMI-8226, 48 h, read-out: Activity
# [3] = Growth inhibition of human LOXIMVI cells assessed as cell growth at 10 uM incubated for 48 hrs by sulforhodamine B assay; conditions: LOX IMVI, read-out: Activity
# [4] = Growth inhibition of human DU145 cells assessed as cell growth at 10^-6 M incubated for 48 hrs by sulforhodamine B assay; conditions: DU-145, 48 h, read-out: Activity
# Summary of the method: (§1)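 Cells seeded at 5,000–40,000/well according to doubling time and preincubated 24 h at 37 °C, 5% CO2. Time-zero plates were TCA-fixed. DMSO concentrate was diluted in medium with 50 µg/ml gentamicin to give five concentrations (10-fold or ½ log steps), then exposed 48 h. Cells were TCA-fixed, stained with 0.4% SRB and read at 515 nm. Percent growth was taken against time-zero and control; GI50, TGI and LC50 derived.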
# [5] = tested on: HT-29; assay: Growth inhibition of human HT-29 cells assessed as cell growth at 10^-5 M incubated for 48 hrs by sulforhodamine B assay; conditions: HT-29, 48 h, read-out: Activity
# [6] = tested on: NCI-H23; assay: Growth inhibition of human NCI-H23 cells assessed as cell growth at 10 uM incubated for 48 hrs by sulforhodamine B assay; conditions: NCI-H23, 48 h, read-out: Activity
# [7] = tested on: SK-MEL-2; assay: Growth inhibition of human SK-MEL-2 cells assessed as cell growth at 10^-8 M incubated for 48 hrs by sulforhodamine B assay; conditions: SK-MEL-2, 48 h, read-out: Activity
# [8] = tested on: M14; assay: Growth inhibition of human M14 cells assessed as cell growth at 10^-5 M incubated for 48 hrs by sulforhodamine B assay; conditions: M14, 48 h, read-out: Activity
# [9] = Growth inhibition of human OVCAR5 cells assessed as cell growth at 10^-8 M incubated for 48 hrs by sulforhodamine B assay; conditions: OVCAR-5, 48 h, read-out: Activity
# [10] = tested on: MDA-MB-468; assay: Growth inhibition of human MDA-MB-468 cells assessed as cell growth at 10^-7 M incubated for 48 hrs by sulforhodamine B assay; conditions: MDA-MB-468, 48 h, read-out: Activity
# [11] = Growth inhibition of human Caki1 cells incubated for 48 hrs by sulforhodamine B assay; conditions: CAKI-1, 48 h; summary of the method: as §1
# [12] = tested on: Malme-3M; assay: Growth inhibition of human MALME-3M cells assessed as cell growth at 10^-5 M incubated for 48 hrs by sulforhodamine B assay; conditions: read-out: Activity
# [13] = Growth inhibition of human DU145 cells assessed as cell growth at 10^-5 M incubated for 48 hrs by sulforhodamine B assay; conditions: DU-145, 48 h, read-out: Activity; summary of the method: as §1
# [14] = Growth inhibition of human SW620 cells assessed as cell growth at 10^-6 M incubated for 48 hrs by sulforhodamine B assay; conditions: SW-620, 48 h, read-out: Activity
# [15] = Growth inhibition of human OVCAR8 cells incubated for 48 hrs by sulforhodamine B assay; conditions: OVCAR-8, 48 h
# Summary of the method: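 Cells were plated at 5,000–40,000 per well according to doubling time and preincubated 24 h at 37 °C in 5% CO2; time-zero plates were then TCA-fixed. Five concentrations (10-fold or ½-log dilutions, DMSO stock) were incubated 48 h. Cells were TCA-fixed, stained with 0.4% SRB and read at 515 nm. GI50 was taken where [(Ti−Tz)/(C−Tz)]×100 = 50.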
# [16] = tested on: K562; assay: Growth inhibition of human K562 cells assessed as cell growth at 10^-7 M incubated for 48 hrs by sulforhodamine B assay; conditions: K562, 48 h, read-out: Activity
# [17] = Growth inhibition of human UO31 cells assessed as cell growth at 10^-4 M incubated for 48 hrs by sulforhodamine B assay; conditions: UO-31, 48 h, read-out: Activity
# [18] = tested on: HT-29; assay: Growth inhibition of human HT-29 cells assessed as cell growth at 10^-8 M incubated for 48 hrs by sulforhodamine B assay; conditions: HT-29, 48 h, read-out: Activity
# [19] = Growth inhibition of human SF539 cells assessed as cell growth at 10^-5 M incubated for 48 hrs by sulforhodamine B assay; conditions: SF-539, 48 h, read-out: Activity
# [20] = Growth inhibition of human TK10 cells assessed as cell growth at 10^-7 M incubated for 48 hrs by sulforhodamine B assay; conditions: TK-10, 48 h, read-out: Activity
# [21] = tested on: NCI-H460; assay: Growth inhibition of human NCI-H460 cells assessed as cell growth at 10^-8 M incubated for 48 hrs by sulforhodamine B assay; conditions: NCI-H460, 48 h, read-out: Activity
# [22] = Growth inhibition of human Hs 578T cells assessed as cell growth at 10^-6 M incubated for 48 hrs by sulforhodamine B assay; conditions: read-out: Activity
# [23] = Growth inhibition of human TK10 cells assessed as cell growth at 10 uM incubated for 48 hrs by sulforhodamine B assay; conditions: TK-10, 48 h, read-out: Activity
# [24] = Growth inhibition of human UACC257 cells assessed as cell growth at 10 uM incubated for 48 hrs by sulforhodamine B assay; conditions: UACC-257, 48 h, read-out: Activity
# [25] = Growth inhibition of human HCC2998 cells assessed as cell growth at 10 uM incubated for 48 hrs by sulforhodamine B assay; conditions: HCC 2998, 48 h, read-out: Activity
# Summary of the method: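 Primary screen at one dose (10 µM) across 60 human cancer cell lines. Readout was growth percent relative to untreated control and time-zero.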
# [26] = tested on: ACHN; assay: Growth inhibition of human ACHN cells assessed as cell growth at 10^-4 M incubated for 48 hrs by sulforhodamine B assay; conditions: read-out: Activity
# Summary of the method: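 Five-dose assay: five concentrations from 10-fold or ½-log serial dilutions. Cells are plated at 5,000–40,000 per well according to doubling time, grown 24 h, then exposed 48 h at 37 °C, 5% CO₂. Fixed with cold 50% TCA (final addition) for 60 min at 4 °C and stained with 0.4% SRB in 1% acetic acid. Bound dye is solubilized in 10 mM Tris base and read at 515 nm. GI₅₀ is where [(Ti−Tz)/(C−Tz)]×100 = 50, with a time-zero plate as Tz.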
# [27] = Growth inhibition of human renal cancer cells incubated for 48 hrs by sulforhodamine B assay; conditions: Cancer cell lines
# [28] = Growth inhibition of human HCT15 cells assessed as cell growth at 10^-5 M incubated for 48 hrs by sulforhodamine B assay; conditions: HCT-15, 48 h, read-out: Activity; summary of the method: as §1
# [29] = read-out: pLC50 (the source's name) (converted)
# [30] = read-out: LC50 (the source's name)
structure (smiles),measurement,setting,value
Clc1ccc(-c2nc(Nc3ccc(-c4nc5ccccc5[nH]4)cc3)nc(N3CCOCC3)n2)cc1,growth at 10 µM,[1],-73.9%
same,growth at 10 µM,[2],-51%
same,growth at 10 µM,[3],-93%
same,growth at 1 µM,[4],26%
same,growth at 10 µM,[5],-74%
same,growth at 10 µM,[6],-83.4%
same,growth at 0.01 µM,[7],99%
same,growth at 10 µM,[8],-85%
same,growth at 0.01 µM,[9],97%
same,growth at 0.1 µM,[10],112%
same,LC50,[11],5230 nM
same,GI50,[11]; read-out: GI50,1410 nM
same,TGI,[11]; read-out: TGI,2720 nM
same,GI50,[11]; read-out: pGI50 (converted),1410 nM
same,CC50,[11]; [29],5250 nM
same,TGI,[11]; read-out: pTGI (converted),2690 nM
same,growth at 10 µM,[12],-78%
same,growth at 10 µM,[13],-93%
same,growth at 1 µM,[14],-72%
same,GI50,[15]; read-out: GI50,1120 nM
same,CC50,[15]; [30],6090 nM
same,TGI,[15]; read-out: TGI,2610 nM
same,GI50,[15]; read-out: pGI50 (converted),1120 nM
same,CC50,[15]; [29],6030 nM
same,TGI,[15]; read-out: pTGI (converted),2630 nM
same,growth at 0.1 µM,[16],92%
same,growth at 100 µM,[17],-41%
same,growth at 0.01 µM,[18],104%
same,growth at 10 µM,[19],-87%
same,growth at 0.1 µM,[20],92%
same,growth at 0.01 µM,[21],101%
same,growth at 1 µM,[22],43%
same,growth at 10 µM,[23],-94.4%
same,growth at 10 µM,[24],-82.5%
same,growth at 10 µM,[25],-89.9%
same,growth at 100 µM,[26],-30%
same,GI50,[27],1110 nM
same,TGI,[27],2250 nM
same,CC50,[27]; [30],5600 nM
same,growth at 10 µM,[28],-76%
